According to ChEMBL document CHEMBL5329147, “Synthesis of tryptanthrin appended dispiropyrrolidine oxindoles and their antibacterial evaluation” (RSC Med Chem, 2023):
Values after ≈ are worked out from the molar mass of the structure shown.

Tests used:
Pseudomonas aeruginosa = assay: Antibacterial activity against Pseudomonas aeruginosa ATCC 27853 assessed as bacterial growth inhibition incubated for 18 to 24 hrs by broth microdilution method; format: functional; details: time 18-24 hrs
Method in brief: (§1)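 CLSI broth microdilution. Overnight starter cultures (single colony, MHBII, 37 °C, shaking 18–24 h) were diluted by OD600 to 10^6 CFU/mL in MHBII. Two-fold dilutions from […] were made from 10 mg/mL DMSO stocks, then incubated 37 °C for 18-24 h. The MIC was the lowest concentration with no visible growth. Three independent runs, duplicate samples.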

Acinetobacter baumannii = assay: Antibacterial activity against Acinetobacter baumannii BAA-1605 assessed as bacterial growth inhibition incubated for 18 to 24 hrs by broth microdilution method; format: functional; details: time 18-24 hrs; method in brief: as §1
Staphylococcus aureus [1] = assay: Antibacterial activity against Staphylococcus aureus ATCC 29213 assessed as bacterial growth inhibition incubated for 18 to 24 hrs by broth microdilution method; format: functional; details: Staphylococcus aureus, ATCC 29213; time 18-24 hrs; read-out: MIC; method in brief: as §1
Escherichia coli = assay: Antibacterial activity against Escherichia coli ATCC 25922 assessed as bacterial growth inhibition incubated for 18 to 24 hrs by broth microdilution method; format: functional; details: time 18-24 hrs; method in brief: as §1
Klebsiella pneumoniae = assay: Antibacterial activity against Klebsiella pneumoniae BAA 1705 assessed as bacterial growth inhibition incubated for 18 to 24 hrs by broth microdilution method; format: functional; details: time 18-24 hrs; method in brief: as §1
[2] = Selectivity ratio of CC50 for African green monkey Vero cells to MIC against Staphylococcus aureus ATCC 29213; format: toxicity, cell-based
Staphylococcus aureus [3] = assay: Synergistic antibacterial activity against Staphylococcus aureus ATCC 29213 assessed as bacterial growth inhibition incubated for 24 hrs in presence of (S)-8''-Bromo-1-ethyl-1'-methyl-2,12''-dioxo-12''H-dispiro[indoline-3,4'-pyrrolidine-2',6''-indolo[2,1-b]quinazoline]-3',3'-dicarbonitrile by checkerboard assay; format: functional
Method in brief: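 Checkerboard in 96-well plates: two-fold serial dilutions, one agent along abscissa, partner antibiotic along ordinate. Wells received ~10⁵ CFU/mL S. aureus ATCC 29213 in MHBII. Incubation 37 °C, 24 h. ΣFIC = FIC A + FIC B, each FIC being combination MIC divided by MIC alone.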

Staphylococcus aureus [4] = assay: Antibacterial activity against methicillin resistant Staphylococcus aureus NRS 129 assessed as bacterial growth inhibition incubated for 18 to 24 hrs by broth microdilution method; format: functional; details: time 18-24 hrs
Method in brief: (§2)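 CLSI broth microdilution in MHBII; overnight starter cultures (single MHA colony, 37 °C, shaking) adjusted by OD600 to 10^6 CFU/mL. Compounds from DMSO stocks (10 mg/mL), two-fold series 64–0.5 mg/L. Incubation 37 °C, 18-24 h. MIC = lowest concentration with no visible growth. Three independent determinations, each in duplicate.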

Staphylococcus aureus [5] = assay: Antibacterial activity against methicillin resistant Staphylococcus aureus NRS 193 assessed as bacterial growth inhibition incubated for 18 to 24 hrs by broth microdilution method; format: functional; details: time 18-24 hrs; method in brief: as §2
Vero = assay: Cytotoxicity against African green monkey Vero cells assessed as cell viability incubated for 72 hrs by MTT assay; format: toxicity, cell-based; details: chlorocebus sabaeus
Method in brief: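 MTT assay on Vero cells, ~10^3 cells/well, 37 °C, 5% CO2. Compound was added at 24 h (100-12.5 μg/mL) for 72 h, then MTT for 4 h at 37 °C. Formazan was dissolved in DMSO and read at 540 nm. CC50 was the lowest concentration giving 50% viability loss. Doxorubicin positive control; triplicate.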

Staphylococcus aureus [6] = assay: Antibacterial activity against methicillin resistant Staphylococcus aureus NRS 194 assessed as bacterial growth inhibition incubated for 18 to 24 hrs by broth microdilution method; format: functional; details: time 18-24 hrs; method in brief: as §2
Staphylococcus aureus [7] = assay: Antibacterial activity against methicillin resistant Staphylococcus aureus NRS 191 assessed as bacterial growth inhibition incubated for 18 to 24 hrs by broth microdilution method; format: functional; details: time 18-24 hrs; method in brief: as §2
Staphylococcus aureus [8] = assay: Antibacterial activity against methicillin resistant Staphylococcus aureus NRS 192 assessed as bacterial growth inhibition incubated for 18 to 24 hrs by broth microdilution method; format: functional; details: time 18-24 hrs; method in brief: as §2
Staphylococcus aureus [9] = assay: Antibacterial activity against methicillin resistant Staphylococcus aureus NRS 119 assessed as bacterial growth inhibition incubated for 18 to 24 hrs by broth microdilution method; format: functional; details: time 18-24 hrs; method in brief: as §2
Staphylococcus aureus [10] = assay: Antibacterial activity against methicillin resistant Staphylococcus aureus NRS 186 assessed as bacterial growth inhibition incubated for 18 to 24 hrs by broth microdilution method; format: functional; details: time 18-24 hrs; method in brief: as §2
Staphylococcus aureus [11] = assay: Antibacterial activity against vancomycin resistant Staphylococcus aureus […] 12 assessed as bacterial growth inhibition incubated for 18 to 24 hrs by broth microdilution method; format: functional; details: time 18-24 hrs; method in brief: as §2
Staphylococcus aureus [12] = assay: Antibacterial activity against methicillin resistant Staphylococcus aureus NRS 198 assessed as bacterial growth inhibition incubated for 18 to 24 hrs by broth microdilution method; format: functional; details: time 18-24 hrs; method in brief: as §2
Staphylococcus aureus [13] = assay: Antibacterial activity against vancomycin resistant Staphylococcus aureus […] 4 assessed as bacterial growth inhibition incubated for 18 to 24 hrs by broth microdilution method; format: functional; details: time 18-24 hrs; method in brief: as §2
Staphylococcus aureus [14] = assay: Antibacterial activity against methicillin sensitive Staphylococcus aureus ATCC 29213 assessed as bacterial growth inhibition incubated for 18 to 24 hrs by broth microdilution method; format: functional; details: time 18-24 hrs; method in brief: as §2

SMILES	MIC (Pseudomonas aeruginosa) [µg/mL]	MIC (Acinetobacter baumannii) [µg/mL]	MIC (Staphylococcus aureus [1]) [µg/mL]	MIC (Escherichia coli) [µg/mL]	MIC (Klebsiella pneumoniae) [µg/mL]	selectivity ratio [2]	other results
CN1C(=O)[C@@]2(CN(C)C3(c4ccccc4-n4c3nc3ccccc3c4=O)C2(C#N)C#N)c2ccccc21 (some centres undefined)	> 64	> 64	8 (≈ 16.5 µM)	> 64	> 64		
CCN1C(=O)[C@@]2(CN(C)C3(c4cc([N+](=O)[O-])ccc4-n4c3nc3ccccc3c4=O)C2(C#N)C#N)c2ccccc21 (some centres undefined)	> 64	> 64	0.25 (≈ 0.46 µM)	> 64	> 64	< 10	
CCCCCCCCCC(=O)N[C@@H](Cc1c[nH]c2ccccc12)C(=O)N[C@H](CC(N)=O)C(=O)N[C@@H](CC(=O)O)C(=O)N[C@@H]1C(=O)NCC(=O)N[C@@H](CCCN)C(=O)N[C@@H](CC(=O)O)C(=O)N[C@H](C)C(=O)N[C@@H](CC(=O)O)C(=O)NCC(=O)N[C@H](CO)C(=O)N[C@@H]([C@H](C)CC(=O)O)C(=O)N[C@@H](CC(=O)c2ccccc2N)C(=O)O[C@@H]1C			1 (≈ 0.617 µM)				MIC (Staphylococcus aureus [3]): 1 µg/mL
CCN1C(=O)[C@@]2(CN(C)C3(c4cc(Cl)ccc4-n4c3nc3ccccc3c4=O)C2(C#N)C#N)c2ccccc21 (some centres undefined)	> 64	> 64	0.125 (≈ 0.235 µM)	> 64	> 64	> 80	MIC (Staphylococcus aureus [4]): 0.25 µg/mL (≈ 0.469 µM); MIC (Staphylococcus aureus [5]): 0.25 µg/mL (≈ 0.469 µM); Activity (Vero): Non-Toxic; MIC (Staphylococcus aureus [6]): 0.5 µg/mL (≈ 0.938 µM); MIC (Staphylococcus aureus [7]): 0.063 µg/mL (≈ 0.118 µM); MIC (Staphylococcus aureus [8]): 0.25 µg/mL (≈ 0.469 µM); MIC (Staphylococcus aureus [9]): 0.125 µg/mL (≈ 0.235 µM); MIC (Staphylococcus aureus [10]): 0.125 µg/mL (≈ 0.235 µM); MIC (Staphylococcus aureus [11]): 0.25 µg/mL (≈ 0.469 µM); MIC (Staphylococcus aureus [12]): 0.25 µg/mL (≈ 0.469 µM); MIC (Staphylococcus aureus [13]): 0.25 µg/mL (≈ 0.469 µM); MIC (Staphylococcus aureus [14]): 0.25 µg/mL (≈ 0.469 µM)
CC(C)(O/N=C(\C(=O)N[C@@H]1C(=O)N2C(C(=O)[O-])=C(C[n+]3ccccc3)CS[C@H]12)c1csc(N)n1)C(=O)O [CEFTAZIDIME]			8 (≈ 14.6 µM)				MIC (Staphylococcus aureus [3]): 8 µg/mL

Now from value to compound, other results behind:

MIC (Pseudomonas aeruginosa) [µg/mL]	MIC (Acinetobacter baumannii) [µg/mL]	MIC (Staphylococcus aureus [1]) [µg/mL]	MIC (Escherichia coli) [µg/mL]	MIC (Klebsiella pneumoniae) [µg/mL]	SMILES	selectivity ratio [2]	other results
> 64	> 64	0.25 (≈ 0.383 µM)	> 64	> 64	CCN1C(=O)[C@]2(c3ccccc31)C(Cc1ccccc1)NC1(c3cc(Br)ccc3-n3c1nc1ccccc1c3=O)C2(C#N)C#N (some centres undefined)		
> 64	> 64	1 (≈ 1.61 µM)	> 64	> 64	CCN1C(=O)[C@]2(c3ccccc31)C(C(=O)NCC(=O)O)NC1(c3cc(Cl)ccc3-n3c1nc1ccccc1c3=O)C2(C#N)C#N (some centres undefined)	10	
> 64	> 64	0.25 (≈ 0.477 µM)	> 64	> 64	CCN1C(=O)[C@]2(c3ccccc31)C1CCCN1C1(c3ccccc3-n3c1nc1ccccc1c3=O)C2(C#N)C#N (some centres undefined)		
> 64	> 64	0.25 (≈ 0.4 µM)	> 64	> 64	CCN1C(=O)[C@@]2(CN(C)C3(c4cc(I)ccc4-n4c3nc3ccccc3c4=O)C2(C#N)C#N)c2ccccc21 (some centres undefined)		
